The target of assay [1] is T1, Estrogen receptor (Mus musculus) (UniProt O08537+P19785). Kind of assay: Percent inhibition of uterotrophic effect in mice at 5 ug. Format: functional. Put shortly:
(§1)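 Antiestrogenic read-out: inhibition of estrone-stimulated uterine growth in immature female NMRI mice, 20 days old, in groups of 10. Test compound in 0.1 mL olive oil was given sc daily for 3 days. Uteri were taken 24 h after the last dose, fixed in Bouin's solution, washed, dried and weighed.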

Assay [2] has as its target T1, Estrogen receptor (Mus musculus). Briefly: Antiuterotrophic effect in mice at 50 ug. The assay is classed as functional. Further details: unit not given here. The method, boiled down:
as §1

For assay [3] the target is unchanged. Kind of assay: (§2) Uterotrophic effect in mice at 1 ug. Format: functional, tissue-based. As to conditions: Uterus. The method, boiled down: (§3)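 Immature female NMRI mice, 20 days old (14.5 ± 1.2 g), in groups of 10, injected sc daily for 3 days with test compound in 0.1 mL olive oil. Uteri were removed 24 h after the last injection, Bouin-fixed, washed, dried and weighed. Groups were compared by Wilcoxon–Mann–Whitney U test.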

Assay [4] has as its target Estrogen receptor (Bos taurus) (UniProt Q9XSB5+P49884). Kind of assay: Displacement of [3H]-estradiol from calf uterine estrogen receptor. The assay is classed as protein assay. The method, boiled down:
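Calf uterine cytosol incubated with [³H]estradiol and competitor at six concentrations, 4 °C for 16 h. Dextran-coated charcoal stopped incubation; supernatant radioactivity counted after centrifugation. Percent bound plotted vs log concentration; the molar concentrations of estradiol and test compound halving radioligand binding were read off and expressed as relative binding affinity.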

The target in assay [5] is T1, Estrogen receptor (Mus musculus). Kind of assay: (§4) Uterotrophic effect in mice at 10 ug. As to conditions: Uterus. Format: functional, tissue-based. The method, boiled down: as §3
For assay [6] the target is unchanged. Briefly: Percent inhibition of uterotrophic effect in mice at 500 ug. The assay is classed as functional. Put shortly: as §1
Assay [7] has the same target. Briefly: Antiuterotrophic effect in mice at 500 ug. Also on record: unit not given here. Format: functional. The method, boiled down:
as §1

Assay [8] shares this target. Briefly: Antiuterotrophic effect in mice at 0 ug. The assay is classed as functional. Put shortly: as §1
For assay [9] the target is unchanged. Kind of assay: (§5) Uterotrophic effect in mice at 0 ug. The assay is classed as functional, tissue-based. As to conditions: Uterus. Put shortly: as §3
Assay [10] shares this target. Kind of assay: Percent inhibition of uterotrophic effect in mice at 50 ug. Format: functional. Put shortly: as §1
Assay [11] shares this target. Briefly: Uterotrophic effect in mice at 100 ug. The assay is classed as functional, tissue-based. As to conditions: Uterus. Put shortly:
as §3

Assay [12] has the same target. Kind of assay: Antiuterotrophic effect in mice at 5 ug. Further details: unit not given here. Format: functional. Put shortly:
as §1

Assay [13] shares this target. Kind of assay: Uterotrophic effect in mice at 0.1 ug. Format: functional, tissue-based. As to conditions: Uterus. The method, boiled down: as §3
For assay [14] the target is unchanged. Briefly: Anti-estrogenic activity in mice at 50 ug. The assay is classed as functional. Put shortly:
as §1

Assay [15] shares this target. Kind of assay: Anti-estrogenic activity in mice at 0 ug. Format: functional. The method, boiled down: as §1
Assay [16] has the same target. Kind of assay: Uterotrophic effect in mice at 1000 ug. Format: functional, tissue-based. As to conditions: Uterus. Put shortly:
as §3

For assay [17] the target is unchanged. Briefly: Anti-estrogenic activity in mice at 500 ug. Format: functional. Put shortly: as §1
For assay [18] the target is unchanged. Described as §5. The assay is classed as functional, tissue-based. Further details: unit not given here. As to conditions: Uterus. The method, boiled down:
as §3

The target is the same in assay [19]. Described as §2. The assay is classed as functional, tissue-based. Also on record: unit not given here. As to conditions: Uterus. Put shortly:
as §3

Assay [20] shares this target. Described as §4. Format: functional, tissue-based. Further details: unit not given here. As to conditions: Uterus. The method, boiled down: as §3
Assay [21] shares this target. Briefly: Uterotrophic effect in mice at 1 ug (alpha =0.01). The assay is classed as functional, tissue-based. As to conditions: Uterus. The method, boiled down:
as §3

Assay [22] shares this target. Kind of assay: Uterotrophic effect in mice at 10 ug (alpha =0.01). As to conditions: Uterus. The assay is classed as functional, tissue-based. The method, boiled down: as §3
For assay [23] the target is unchanged. Kind of assay: Uterotrophic effect in mice at 100 ug (alpha =0.01). Format: functional, tissue-based. As to conditions: Uterus. The method, boiled down: as §3
The species entered for assay [24] is Rattus norvegicus. Kind of assay: Initial tumor number of DMBA-induced hormone dependent mammary carcinoma in rats prior to 2 mg dose. The assay is classed as functional. Put shortly:
(§6)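 DMBA-induced, hormone-dependent mammary adenocarcinoma in SD rats. Dose is per kg body weight and day, given once daily Monday–Thursday and doubled on Friday. Initial tumors were counted at the start and new tumors during the test. Tumors were scored as complete remission (not palpable), partial remission (≥50% size reduction), no change or progression. Tumor area and body weight change were recorded.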

The species named for assay [25] is Rattus norvegicus. Kind of assay: Percent progressive tumors in DMBA-induced hormone dependent mammary carcinoma in rats at 2 mg dose. The assay is classed as functional. Put shortly: as §6
For assay [26], the species on record is Rattus norvegicus. Kind of assay: Final tumor number of DMBA-induced hormone dependent mammary carcinoma in rats after 5 mg dose. Format: functional. The method, boiled down: as §6
The species entered for assay [27] is Rattus norvegicus. Briefly: Percent partial remission in DMBA-induced hormone dependent mammary carcinoma in rats at 5 mg dose. Format: functional. The method, boiled down:
as §6

For assay [28], the species on record is Rattus norvegicus. Kind of assay: Percent change in total tumor area of DMBA-induced hormone dependent mammary carcinoma in rats at 5 mg dose (alpha <0.05).
For assay [29], the species on record is Rattus norvegicus. Kind of assay: Percent complete remission in DMBA-induced hormone dependent mammary carcinoma in rats at 2 mg dose. Format: functional. Put shortly: as §6
Assay [30] is filed under the species Rattus norvegicus. Kind of assay: Percent progressive tumors in DMBA-induced hormone dependent mammary carcinoma in rats at 5 mg dose. The assay is classed as functional. Put shortly: as §6
The species entered for assay [31] is Rattus norvegicus. Kind of assay: Percent partial remission in DMBA-induced hormone dependent mammary carcinoma in rats at 2 mg dose. Format: functional. The method, boiled down:
as §6

Assay [32] is filed under the species Rattus norvegicus. Briefly: Percent unchanged tumors in DMBA-induced hormone dependent mammary carcinoma in rats at 2 mg dose. Format: functional. The method, boiled down: as §6
Assay [33] is filed under the species Rattus norvegicus. Briefly: Percent change in body weight in rats at 5 mg. Format: functional. The method, boiled down:
as §6

Assay [34] addresses T1, Estrogen receptor (Mus musculus). Kind of assay: Uterotrophic effect in mice at 10 ug (alpha=0.01). Format: functional, tissue-based. As to conditions: Uterus. The method, boiled down: as §3
The species named for assay [35] is Rattus norvegicus. Briefly: Percent change in body weight in rats at 2 mg. The assay is classed as functional. The method, boiled down: as §6
For assay [36], the species on record is Rattus norvegicus. Briefly: Percent complete remission in DMBA-induced hormone dependent mammary carcinoma in rats at 5 mg dose. The assay is classed as functional. Put shortly:
as §6

Assay [37] is filed under the species Rattus norvegicus. Briefly: Percent unchanged tumors in DMBA-induced hormone dependent mammary carcinoma in rats at 5 mg dose. Format: functional. Put shortly: as §6
Assay [38] concerns the target T1, Estrogen receptor (Mus musculus). Briefly: Uterotrophic effect in mice at 1 ug (alpha=0.01). The assay is classed as functional, tissue-based. As to conditions: Uterus. The method, boiled down:
as §3

The species entered for assay [39] is Rattus norvegicus. Briefly: Percent change in total tumor area of DMBA-induced hormone dependent mammary carcinoma in rats at 2 mg dose (alpha <0.05). The assay is classed as functional. The method, boiled down: as §6
The species named for assay [40] is Rattus norvegicus. Kind of assay: Final tumor number of DMBA-induced hormone dependent mammary carcinoma in rats after 2 mg dose. The assay is classed as functional. Put shortly:
as §6

The species entered for assay [41] is Rattus norvegicus. Briefly: Initial tumor number of DMBA-induced hormone dependent mammary carcinoma in rats prior to 5 mg dose. Format: functional. The method, boiled down: as §6

T1 sequence (O08537 whole entry, looked up): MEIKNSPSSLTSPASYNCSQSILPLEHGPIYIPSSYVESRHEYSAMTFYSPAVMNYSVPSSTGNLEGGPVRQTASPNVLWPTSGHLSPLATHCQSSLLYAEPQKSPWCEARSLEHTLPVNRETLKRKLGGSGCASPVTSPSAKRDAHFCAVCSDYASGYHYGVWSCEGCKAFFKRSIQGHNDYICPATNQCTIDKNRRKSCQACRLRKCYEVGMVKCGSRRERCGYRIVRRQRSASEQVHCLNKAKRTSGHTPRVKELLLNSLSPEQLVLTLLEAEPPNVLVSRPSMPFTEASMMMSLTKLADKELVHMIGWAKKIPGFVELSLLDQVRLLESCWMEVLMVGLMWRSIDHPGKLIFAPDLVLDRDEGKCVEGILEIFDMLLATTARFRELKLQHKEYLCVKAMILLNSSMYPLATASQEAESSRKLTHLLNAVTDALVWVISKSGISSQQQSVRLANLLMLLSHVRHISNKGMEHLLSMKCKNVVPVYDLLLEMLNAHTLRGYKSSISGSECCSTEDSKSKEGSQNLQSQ
T1 sequence (P19785 whole entry, looked up): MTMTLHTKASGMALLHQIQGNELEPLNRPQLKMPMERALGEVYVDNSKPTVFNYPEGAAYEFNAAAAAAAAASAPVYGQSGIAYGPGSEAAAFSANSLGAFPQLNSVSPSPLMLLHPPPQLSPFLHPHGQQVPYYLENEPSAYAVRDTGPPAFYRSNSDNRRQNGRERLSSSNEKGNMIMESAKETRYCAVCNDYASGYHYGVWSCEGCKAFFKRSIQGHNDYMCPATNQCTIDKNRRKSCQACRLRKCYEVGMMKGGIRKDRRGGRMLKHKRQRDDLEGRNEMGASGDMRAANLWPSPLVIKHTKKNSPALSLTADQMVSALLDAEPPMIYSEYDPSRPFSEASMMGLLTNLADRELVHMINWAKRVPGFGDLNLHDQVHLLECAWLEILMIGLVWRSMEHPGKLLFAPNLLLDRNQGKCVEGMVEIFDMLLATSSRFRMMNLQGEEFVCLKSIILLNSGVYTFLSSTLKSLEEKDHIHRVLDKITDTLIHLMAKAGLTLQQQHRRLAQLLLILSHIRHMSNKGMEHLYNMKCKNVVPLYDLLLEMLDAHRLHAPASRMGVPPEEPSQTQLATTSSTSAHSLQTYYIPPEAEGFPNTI

For `CC(c1cc(O)ccc1Cl)C(C)c1cc(O)ccc1Cl` (centres undefined), the inhibition in [1] was 21%; in [6], 30%; in [10], 24%. Further, the Effect in assay [2] turned out to be 39.3; in assay [3], 13; in assay [5], 26.5; in [7], 37.2; in [8] it was 14.4; in assay [9], 11.1. Besides, the Effect in [11] was found to be 41.8; in assay [12], 40.1. Also, in assay [4], the relative binding affinity (RBA) is 1.7.
As for `CC(c1ccc(O)cc1)C(C)c1ccc(O)cc1` (centres undefined), the Effect in assay [13] is 17.7; in assay [14], 38.7; in assay [3] it was 22.6; in assay [15] it was 14.4; in assay [16], 34.8; in assay [5], 28. Also, the Effect stood at 11.8 in assay [9], 37.8 in assay [17], 42.2 in assay [11] and 43.3 in [12]. The figures for the inhibition in [1], in assay [6] and in [10] were 12%, 28% and 26%, respectively. The same compound came in with a relative binding affinity (RBA) in assay [4] of 12.
For the compound `CC(c1ccc(O)cc1Cl)C(C)c1ccc(O)cc1Cl` (centres undefined), the results for the Effect in assay [18], in assay [19] and in assay [20] were 11.8, 41.6 and 40.7, respectively. Further, in assay [4], the relative binding affinity (RBA) amounted to 4.5.
Regarding `CC(c1ccc(O)cc1O)C(C)c1ccc(O)cc1O` (centres undefined), the Effect in [18] amounted to 12.5; in assay [2] it was 39.1; in assay [16] it was 34.6; in assay [7], 38.7; in assay [8] it was 14.4; in assay [11], 26.2. For the same compound, the Effect in [19] amounted to 15.4; in [20], 20.3; in assay [12] it was 50.6. Besides, the relative binding affinity (RBA) in [4] is 2.1. Further, the inhibition in assay [6] is 26%; in [10], 25%.
Take `CC(c1cccc(O)c1)C(C)c1cccc(O)c1` (centres undefined): the Effect in assay [18] turned out to be 11.9; in assay [21] it was 11.7; in assay [2], 39; in [16], 13.1; in assay [7], 36.5; in assay [8], 14.4. In addition, the Effect in [22] was determined as 12.4; in assay [23], 12.6; in assay [12], 43. Besides, the inhibition in assay [1] turned out to be 13%; in [10], 25%. The relative binding affinity (RBA) in [4] worked out at 1.
With `CC(c1ccc(O)cc1F)C(C)c1ccc(O)cc1F` (centres undefined), the Effect in [18] was found to be 11.8; in assay [19] it was 50.2; in assay [20] it was 51.4. This compound came in with a relative binding affinity (RBA) in [4] of 15.
For the compound `Cc1cc(O)ccc1C(C)C(C)c1ccc(O)cc1C` (centres undefined), the Effect in assay [13] was found to be 29.2; in assay [18], 11.8; in assay [3], 36.5; in assay [5] it was 39.4. The relative binding affinity (RBA) in assay [4] came to 29.
`CC(c1cc(O)ccc1O)C(C)c1cc(O)ccc1O` (centres undefined) returned a relative binding affinity (RBA) in assay [4] of 0.01.
Compound `CC(c1ccc(O)cc1Br)C(C)c1ccc(O)cc1Br` (centres undefined) returned a relative binding affinity (RBA) in assay [4] of 3.4.
Consider `CCc1cc(O)ccc1C(C)C(C)c1ccc(O)cc1CC` (centres undefined), for which the Effect in assay [18] came out at 12.5; in [11], 47; in assay [19], 38.8; in assay [20], 45.2. For the same compound, in assay [4], the relative binding affinity (RBA) was 12.
For `Cc1ccc(O)cc1C(C)C(C)c1cc(O)ccc1C` (centres undefined), the No. of tumors amounted to 23 in the assay listed under Rattus norvegicus [24], 23 in the assay listed under Rattus norvegicus [26], 25 in the assay listed under Rattus norvegicus [40] and 25 in the assay listed under Rattus norvegicus [41]. The Tumors in the assay listed under Rattus norvegicus [25] came to 56%; in the assay filed under Rattus norvegicus [27], 4%; in the assay listed under Rattus norvegicus [29], 11%; in the assay filed under Rattus norvegicus [30] it was 56%; in the assay filed under Rattus norvegicus [31] it was 4%; in the assay listed under Rattus norvegicus [32], 29%. Further, the Tumors in the assay listed under Rattus norvegicus [36] was found to be 15%; in the assay listed under Rattus norvegicus [37], 25%. Further, the inhibition in assay [1] was 5%; in [6] it was 35%; in assay [10], 20%. Moreover, the Tumor area stood at 283 in the assay listed under Rattus norvegicus [28] and 245 in the assay listed under Rattus norvegicus [39]. For the same compound, the Effect in assay [2] turned out to be 40.6; in assay [16] it was 17.4; in [34], 14.2; in [7], 35.6; in assay [8], 14.4; in [9], 11.1. In addition, the Effect in assay [38] was found to be 13.7; in assay [11], 12.5; in assay [12], 45.4. The same compound showed a relative binding affinity (RBA) in [4] of 5.2. Further, the Body weight turned out to be 1.1 in the assay filed under Rattus norvegicus [33] and 1.5 in the assay filed under Rattus norvegicus [35].

In general, inhibition refers to the relative decrease from the control value, in per cent.
